What was measured:
[1] = target: Thyroid hormone receptor alpha (Homo sapiens, UniProt P10827); test: Displacement of [125I]T3 from recombinant thyroid hormone receptor alpha expressed in sf9 cells by scintillation proximity assay
[2] = target: Thyroid hormone receptor beta (Homo sapiens, UniProt P10828); test: Displacement of [125I]T3 from recombinant thyroid hormone receptor beta expressed in sf9 cells by scintillation proximity assay
[3] = Inhibition of CYP3A in Sprague-Dawley rat liver microsome at 10 uM; assay type: ADME; conditions: microsomes
Hepatocyte = test: Cmax per10'6 cells in Sprague-Dawley rat hepatocytes at 10 uM; assay type: ADME, Liver; set-up: dose 10 uM
Summary of the method: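 Freshly isolated rat hepatocytes were incubated with compound. Intracellular levels of the active phosphonate were followed over time and expressed per 10⁶ cells, giving Cmax and tmax.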

[4] = Clearance in Sprague-Dawley rat at 5 mg/kg, iv; assay type: ADME, organism-based; set-up: dose 5 mg/kg, route intravenous; conditions: in vivo
Summary of the method: (§1)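 Male SD rats received a 5 mg/kg i.v. dose. Parameters were derived from the plasma concentration–time profile of the parent and its active metabolite.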

[5] = Volume of distribution in Sprague-Dawley rat at 5 mg/kg, iv; assay type: ADME, organism-based; set-up: dose 5 mg/kg, route intravenous; conditions: in vivo
[6] = Half life in Sprague-Dawley rat at 5 mg/kg, iv; assay type: ADME, organism-based; set-up: dose 5 mg/kg, route intravenous; conditions: in vivo
Summary of the method: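 Male SD rats given a single 5 mg/kg i.v. dose. Half-life derived from the plasma concentration–time profile of the parent compound.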

[7] = Cmax in Sprague-Dawley rat at 5 mg/kg, iv; assay type: ADME, organism-based; set-up: dose 5 mg/kg, route intravenous; conditions: in vivo; summary of the method: as §1
[8] = AUC (0 to 24 hrs) in Sprague-Dawley rat at 5 mg/kg, iv; assay type: ADME, organism-based; set-up: time < 24 hr, dose 5 mg/kg, route intravenous; conditions: plasma
Summary of the method: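 Male SD rats received MB07344 at 5 mg/kg i.v. Pharmacokinetic parameters, including AUC over 0–24 h, were derived from the temporal plasma concentration profile of MB07344.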

[9] = Drug excretion in Sprague-Dawley rat urine at 2 mg/kg, iv after 96 hrs; assay type: ADME, organism-based; set-up: dose 2 mg/kg, route intravenous; conditions: read-out: Activity
Summary of the method: (§2)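 Mass balance used male SD rats (n = 6) given [³H]-labelled compound (2 mg/kg, 45.5 mCi/mmol) as an i.v. bolus. Cumulative radioactivity in urine, wash and feces was monitored at 0, 12, 24, 48, 72 and 96 h.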

[10] = Drug excretion in Sprague-Dawley rat feces at 2 mg/kg, iv after 96 hrs; assay type: ADME, organism-based; set-up: dose 2 mg/kg, route intravenous; conditions: faeces, read-out: Activity; summary of the method: as §2
[11] = Drug excretion in bile duct-canulated Sprague-Dawley rat bile at 10 mg/kg, iv; assay type: ADME, organism-based; set-up: dose 10 mg/kg, route intravenous; conditions: read-out: Activity
Summary of the method: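 Naïve and bile duct-cannulated SD rats (n = 3 per group) received 10 mg/kg i.v. Compound levels were measured in the collected bile and in plasma.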

[12] = AUC (0 to 24 hrs) in bile-diverted Sprague-Dawley rat at 10 mg/kg, iv; assay type: ADME, organism-based; set-up: time < 24 hr, dose 10 mg/kg, route intravenous; conditions: plasma
Summary of the method: (§3)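 Male SD rats, naïve or bile duct-cannulated (n = 3 per group), given MB07344 at 10 mg/kg i.v. MB07344 measured in plasma and in collected bile. AUC over 0–24 h taken from the plasma concentration–time profile.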

[13] = AUC (0 to 24 hrs) in Sprague-Dawley rat at 10 mg/kg, iv; assay type: ADME, organism-based; set-up: time < 24 hr, dose 10 mg/kg, route intravenous; conditions: plasma; summary of the method: as §3

Chain of Thyroid hormone receptor alpha (P10827 whole entry): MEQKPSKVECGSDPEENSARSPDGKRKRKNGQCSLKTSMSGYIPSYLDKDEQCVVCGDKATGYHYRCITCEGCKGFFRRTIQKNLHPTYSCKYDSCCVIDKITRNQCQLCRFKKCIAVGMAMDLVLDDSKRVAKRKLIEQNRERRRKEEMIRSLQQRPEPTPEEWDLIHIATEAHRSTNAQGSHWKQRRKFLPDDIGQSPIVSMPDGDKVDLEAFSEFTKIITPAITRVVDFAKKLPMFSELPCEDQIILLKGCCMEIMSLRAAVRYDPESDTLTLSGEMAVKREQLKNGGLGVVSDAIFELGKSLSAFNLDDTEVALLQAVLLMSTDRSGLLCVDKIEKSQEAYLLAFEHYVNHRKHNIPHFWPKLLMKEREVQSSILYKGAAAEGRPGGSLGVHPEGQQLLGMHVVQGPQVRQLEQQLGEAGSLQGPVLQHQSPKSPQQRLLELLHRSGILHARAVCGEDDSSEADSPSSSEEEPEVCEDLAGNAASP
Chain of Thyroid hormone receptor beta (P10828 whole entry): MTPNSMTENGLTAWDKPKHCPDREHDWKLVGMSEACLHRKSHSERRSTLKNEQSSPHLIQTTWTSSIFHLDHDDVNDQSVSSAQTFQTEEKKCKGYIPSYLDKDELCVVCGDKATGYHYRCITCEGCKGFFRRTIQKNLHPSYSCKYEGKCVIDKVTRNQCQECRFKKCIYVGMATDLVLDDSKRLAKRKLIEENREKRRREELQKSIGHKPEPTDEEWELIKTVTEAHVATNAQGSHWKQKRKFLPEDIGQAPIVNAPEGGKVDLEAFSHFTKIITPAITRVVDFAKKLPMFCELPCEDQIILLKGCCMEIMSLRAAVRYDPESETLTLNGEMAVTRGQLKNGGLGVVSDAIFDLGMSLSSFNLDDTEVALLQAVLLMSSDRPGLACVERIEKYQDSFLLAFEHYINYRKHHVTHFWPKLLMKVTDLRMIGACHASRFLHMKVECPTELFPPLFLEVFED

Ki [1]: 0.0352 µM | Ki [2]: 0.00217 µM | Activity [3]: Not Active | Cmax (Hepatocyte): 1.77 nmol | clearance [4]: 4.67 mL/min/kg | Vd [5]: 0.39 L/kg | half-life [6]: 1.27 h | Cmax [7]: 40400 ng/mL | AUC(0-t) at 24 h [8]: 16600 ng·h/mL | dose excreted at 96 h [9]: 2% | dose excreted at 96 h [10]: 98% | dose excreted [11]: 50% | AUC(0-t) at 24 h [12]: 48100 ng·h/mL | AUC(0-t) at 24 h [13]: 35100 ng·h/mL
Structure (SMILES): Cc1cc(OCP(=O)(O)O)cc(C)c1Cc1ccc(O)c(C(C)C)c1 [MB07344]

Reference: ChEMBL document CHEMBL1156517, “Targeting thyroid hormone receptor-beta agonists to the liver reduces cholesterol and triglycerides and improves the therapeutic index” (Proc Natl Acad Sci U S A, 2007)
